Test results: ChEMBL document CHEMBL1148973, “Bioactive friedolanostanes and 11(10-->8)-abeolanostanes from the bark of Garcinia speciosa” (2004)

Legend:
Assay type in all cases: functional
MCF7 [1] = assay: Induction of apoptosis in human MCF7 cells assessed as fragmentation of genomic DNA at 19.2 uM after 48 hrs by TUNEL assay
Method in brief: (§1)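 MCF-7 cells were seeded at 1.5 × 10^5 cells/mL, grown 24 h at 37°, then exposed continuously for 48 h. Adherent and floating cells were harvested by trypsinisation, cytospun onto slides and fixed in 4% paraformaldehyde for 1 h at room temperature. DNA fragmentation was detected by fluorescein TUNEL with DAPI counterstain under fluorescence microscopy. Apoptotic percentage came from ≥400 cells over ≥5 random fields. Controls were untreated cells and 40 nM doxorubicin.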

SF-268 = assay: Cytotoxicity against human SF268 cells after 48 hrs by SRB assay; details: SF-268, 48 h
Method in brief: (§2)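 SRB growth-inhibition assay following the NCI screen protocol. Cells were kept adherent in RPMI-1640 with 5% heat-inactivated FBS and 2 mM glutamine at 37 °C under 5% CO2. Plating density was 1.5 × 10^5 cells/mL for MCF-7 and SF-268 and 7.5 × 10^4 cells/mL for NCI-H-460. Cells attached overnight, then received five concentrations (top 100 µM) for 48 h. Cells were fixed in situ, stained with SRB and the bound dye solubilised. GI50 was taken from dose-response curves. Doxorubicin served as positive control.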

MCF7 [2] = assay: Cytotoxicity against human MCF7 cells after 48 hrs by SRB assay; details: MCF7, 48 h; method in brief: as §2
NCI-H460 = assay: Cytotoxicity against human NCI-H460 cells after 48 hrs by SRB assay; details: NCI-H460, 48 h; method in brief: as §2
MCF7 [3] = assay: Induction of apoptosis in human MCF7 cells assessed as fragmentation of genomic DNA at 15.5 uM after 48 hrs by TUNEL assay; method in brief: as §1
MCF7 [4] = assay: Induction of apoptosis in human MCF7 cells assessed as fragmentation of genomic DNA at 19.4 uM after 48 hrs by TUNEL assay; method in brief: as §1
MCF7 [5] = assay: Induction of apoptosis in human MCF7 cells assessed as fragmentation of genomic DNA at 15.3 uM after 48 hrs by TUNEL assay; method in brief: as §1
MCF7 [6] = assay: Induction of apoptosis in human MCF7 cells assessed as fragmentation of genomic DNA at 26 uM after 48 hrs by TUNEL assay; method in brief: as §1
MCF7 [7] = assay: Induction of apoptosis in human MCF7 cells assessed as fragmentation of genomic DNA at 0.043 uM after 48 hrs by TUNEL assay
MCF7 [8] = assay: Induction of apoptosis in human MCF7 cells assessed as fragmentation of genomic DNA at 22.3 uM after 48 hrs by TUNEL assay; method in brief: as §1

Compound	Activity (MCF7 [1]) [%]	GI50 (SF-268) [µM]	GI50 (MCF7 [2]) [µM]	GI50 (NCI-H460) [µM]	Activity (MCF7 [3]) [%]	Activity (MCF7 [4]) [%]	Activity (MCF7 [5]) [%]	Activity (MCF7 [6]) [%]	Activity (MCF7 [7]) [%]	Activity (MCF7 [8]) [%]
COC(=O)/C(C)=C/[C@H]1C[C@@H](C)[C@]2(C)[C@@H](C=C3C4=C(CC[C@]32C)[C@@]2(C)CC[C@@H](O)C(C)(C)[C@@H]2CC4)O1	2.97	29.7	19.2	30.4	–	–	–	–	–	–
CC(=O)O[C@H]1CC[C@]2(C)C3=CC[C@]4(C)C([C@H](C)CC(=O)C[C@H](C)C(=O)O)=CC[C@@]4(C)[C@@H]3CC[C@H]2C1(C)C	–	30.6	15.5	22.1	5.33	–	–	–	–	–
C[C@H](CC(=O)C[C@H](C)C(=O)O)C1=CC[C@@]2(C)[C@@H]3CC[C@H]4C(C)(C)[C@H](O)CC[C@]4(C)C3=CC[C@]12C	–	34.8	19.4	36.9	–	2.34	–	–	–	–
COC(=O)/C(C)=C/[C@H]1C[C@@H](C)[C@]2(C)[C@@H](C=C3C4=C(CC[C@]32C)[C@@]2(C)CC[C@@H](OC(C)=O)C(C)(C)[C@@H]2CC4)O1	–	28.6	15.3	34.4	–	–	23.54	–	–	–
COC(=O)/C(C)=C/[C@H](O)C[C@@H](C)[C@]1(C)CC(=O)C2=C3CC[C@H]4C(C)(C)[C@H](O)CC[C@]4(C)[C@H]3CC[C@]21C	–	44.7	26	42.7	–	–	–	26.36	–	–
C/C(=C\CC[C@@H](C)[C@@]1(C)C[C@H]2O[C@]23[C@]1(C)CCC(=O)[C@@]31CC[C@H]2C(C)(C)[C@@H](O)CC[C@@]21C)C(=O)O	–	86.4	63.8	68.6	–	–	–	–	–	–
COC(=O)[C@@H](C)CC(=O)C[C@@H](C)C1=CC[C@@]2(C)[C@@H]3CC[C@H]4C(C)(C)[C@@H](O)CC[C@]4(C)C3=CC[C@]12C	–	> 100	> 100	> 100	–	–	–	–	–	–
C/C(=C\C=C/[C@@H](C)[C@@]1(C)C[C@H]2O[C@]23[C@]1(C)CCC(=O)[C@@]31CC[C@H]2C(C)(C)[C@@H](O)CC[C@@]21C)C(=O)O	–	95.7	69.6	70.3	–	–	–	–	–	–
COc1cccc2c1C(=O)c1c(O)c3c(c(O)c1C2=O)C[C@@](O)(C(=O)CO)C[C@@H]3O[C@H]1C[C@H](N)[C@H](O)[C@H](C)O1 [DOXORUBICIN]	–	0.093	0.043	0.094	–	–	–	–	26.02	–
COC(=O)/C(C)=C/[C@H](O)C[C@@H](C)[C@]1(C)CC=C2C3=C(CC[C@]21C)[C@@]1(C)CC[C@@H](O)C(C)(C)[C@@H]1CC3 [GARCIHOMBRONANES C]	–	38.6	22.3	37.9	–	–	–	–	–	17.36
